The record followed here is PubChem BioAssay AID488914 (Broad Institute, 2010).

Broadly, the AC50 is the concentration at which the activity in the assay is half-maximal.

Records with an inconclusive call do not appear. The source made the active and inactive calls.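 How the source made its calls: active means compounds raising caspase signal whose fitted half-maximal concentration lies at or below their highest valid tested dose; inconclusive means flat curve at 30 to 70% activity, or unreliable fit; inactive means the rest.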 Where only a bound is given, the exact number is not on record here.

Test system in the first test: not listed separately
The test is described as follows: caspase activation in TSA-primed MEWO cells, dose response, A1 (Bcl2-A1) inhibitor project, cell-based, Trichostatin A priming, dry powder (AID 488914). Conditions: MEWO cells TSA-primed, caspase-Glo luminescence, 3 h; at 135 µM (top of the series). The gist of the method:
(§1)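 technique = Caspase-Glo luminescence | system = human MEWO cells with A1 expression, Trichostatin A primed | input = 2500 cells per well | measure = caspase activity | buffer or medium = RPMI-1640 plus 10% FBS | doses = 100 nL pinned compound per well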
With `O=C(CCl)N=c1sccn1Cc1ccccc1Cl`, the caspase activation is 3.57% (inactive). The same measure, in the same setting: under `C=C1[C@@H](C)[C@H]2[C@H](Cc3ccccc3)NC(=O)[C@]23[C@H](OC(C)=O)/C=C/[C@](C)(O)C(=O)[C@@H](C)C/C=C/[C@H]3[C@@H]1O` stands 5.7% (inactive); under `COc1cc(/C=C(/C#N)c2nc3ccccc3[nH]2)ccc1OCC(=O)Nc1ccccc1C(C)C`, 2.25% (inactive). For `Cc1ccc(CS(=O)(=O)c2ncc(Cl)c(C(=O)Nc3nnc(C(C)C)s3)n2)cc1`, the caspase activation was -9.39% (inactive). With `Cn1c(=NC(=O)CCl)sc2ccccc21`, the caspase activation was -6.3% (inactive). Regarding `Cc1cccc(CS(=O)(=O)c2ncc(Cl)c(C(=O)Nc3nnc(C(C)C)s3)n2)c1`, the caspase activation is -9.05% (inactive). For the compound `CCSc1nnc(NC(=O)c2nc(S(=O)(=O)Cc3ccc(F)cc3)ncc2Cl)s1`, the caspase activation is -10.5% (inactive). Turning to `Nc1nc(F)nc2c1ncn2[C@@H]1O[C@H](CO)[C@@H](O)[C@H]1O`, the caspase activation is -2.16% (inactive). Regarding `CCc1nnc(NC(=O)c2nc(S(=O)(=O)Cc3ccccc3)ncc2Cl)s1`, the caspase activation is -6.87% (inactive).

For another test, the system named is MEWO cells TSA-primed, caspase-Glo luminescence, 3 h. Described as above.
Conditions: not given
A digest of the protocol: as §1
For the compound `Cc1ccc(Sc2c([N+](=O)[O-])c(=O)n(C)c3ccccc23)cc1`, the AC50 was 16.8 µM. Still for that read-out and setting: the value for `C/C1=C/C(=O)O[C@@H]2C[C@@H](CC[C@H](C)/C=C\CC1)O[C@@](O)(C1CSC(=O)N1)C2` (stereo not given in full) was 0.632 µM. Take `CCOC(=O)CSC1=N/C(=C/c2ccc(-n3cncn3)cc2)C(=O)N1C(C)=O`: the AC50 is 4.12 µM. Same read-out and setting: under `CC(=O)N[C@H]1[C@H](O[C@H]2CC[C@@]3(C)C(CC[C@]4(C)C3CC=C3[C@@H]5CC(C)(C)CC[C@]5(C(=O)OC5OCC(O)C(O)C5O)C(O)C[C@]34C)C2(C)C)O[C@H](COC2OCC(O)C(OC3OCC(O)C(O)C3O)C2O)[C@@H](O[C@@H]2O[C@@H](C)[C@H](O)[C@@H](O)[C@H]2O[C@@H]2O[C@@H](C)[C@H](O)[C@@H](O)[C@H]2O)[C@@H]1O` (stereo not given in full) stands 6.81 µM; under `Cc1c(CCOC(=O)c2ccc(N3CCOCC3)c([N+](=O)[O-])c2)sc[n+]1CC#N`, 13.1 µM. Still for that read-out and setting: under `COc1ccc(N(C(=O)CCl)C(C(=O)NCCc2ccccc2)c2cccs2)cc1Cl` (stereo not given) stands 10.6 µM; under `C=C1[C@@H](C)[C@H]2[C@H](Cc3ccccc3)NC(=O)[C@]23OC(=O)/C=C\[C@H](O)CCC[C@@H](C)C/C=C/[C@H]3[C@@H]1O`, 2.29 µM. Turning to `O=C(Oc1cccc(/C=N/Nc2nc(Nc3ccccc3)nc(N3CCOCC3)n2)c1)c1ccco1`, the AC50 is 6.87 µM. Consider `Cc1cc(C(=O)CCl)c(C)n1CCc1ccc(Cl)cc1`, for which the AC50 was 77.8 µM. Still for that read-out and setting: the value for `CC(C)(C)n1nc(-c2ccc(Cl)cc2)c2c(N)ncnc21` was > 135 µM (inactive); that for `COc1cccc(C(=O)C(C#N)=C(SC)SC)c1` was 0.92 µM.
